Measurements: ChEMBL document CHEMBL3526016, “Interaction of lapatinib with cytochrome P450 3A5” (Drug Metab Dispos, 2012)

Legend:
Assay type in all cases: ADME
Cytochrome P450 3A5 [1] = target: T1, Cytochrome P450 3A5 (Homo sapiens, UniProt P20815); test: Drug level assessed as recombinant human CYP3A5-mediated compound formation treated with O-dealkylated lapatinib at 50 uM after 60 mins by GSH trapping assay in presence of NADPH; details: recombinant enzyme, 1 h
How it was run: (§1)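 Recombinant CYP3A5 at 50 pmol/ml with 5 mM GSH and an NADPH regenerating system in 100 mM potassium phosphate (pH 7.4) was pre-warmed at 37°C. Substrate was added to start the reaction. After 60 min it was quenched with ice-cold ACN and centrifuged, and the supernatant was dried under nitrogen and reconstituted. Adducts were detected by LC/MS/MS MRM scans. Negative controls omitted substrate, NADPH or GSH.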

Cytochrome P450 3A5 [2] = target: T1, Cytochrome P450 3A5; test: Drug level assessed as recombinant human CYP3A5-mediated compound formation treated with lapatinib at 50 uM after 60 mins by GSH trapping assay in presence of NADPH; details: recombinant enzyme, 1 h; how it was run: as §1
Cytochrome P450 3A5 [3] = target: T1, Cytochrome P450 3A5; test: Inhibition of human recombinant CYP3A5 at 50 uM preincubated up to 30 mins with NADPH in absence of GSH; details: recombinant enzyme
How it was run: (§2)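 Primary incubation at 37°C contained 20 pmol/ml rCYP3A5 in 100 mM phosphate (pH 7.4) with 50 µM lapatinib and NADPH, with or without 2 mM GSH. At 0–30 min, aliquots were diluted 10-fold into secondary incubations with 200 µM testosterone and NADPH regenerating system for 10 min at 37°C. 6β-Hydroxytestosterone was measured by LC/MS/MS. Triplicates were run.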

Cytochrome P450 3A5 [4] = target: T1, Cytochrome P450 3A5; test: Inhibition of human recombinant CYP3A5 at 50 uM preincubated up to 30 mins with NADPH in presence of GSH; details: recombinant enzyme; how it was run: as §2
Cytochrome P450 3A5 [5] = target: T1, Cytochrome P450 3A5; test: Drug metabolism assessed as recombinant human CYP3A5-mediated quinoneimine metabolite formation by measuring retention time at 50 uM after 60 mins by GSH trapping assay in presence of NADPH; details: recombinant enzyme, 1 h; how it was run: as §1
Cytochrome P450 3A5 [6] = target: T1, Cytochrome P450 3A5; test: Inhibition of human recombinant CYP3A5 using testosterone as substrate assessed as testosterone 6-beta-hydroxylation at 50 uM preincubated up to 30 mins without NADPH followed by substrate addition measured after 10 mins by LC/MS/MS analysis; details: recombinant enzyme
How it was run: (§3)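 Primary incubation at 37°C (n=3) held 20 pmol/ml rCYP3A5 in 100 mM phosphate (pH 7.4), 0.1% DMSO and 0.9% ACN, with inhibitor; lapatinib was at 2.5–50 µM. NADPH started the reaction; buffer replaced it in negative controls. At 0, 3, 8, 15, 22 and 30 min, aliquots were diluted 10-fold into 200 µM testosterone or 25 µM midazolam with NADPH regenerating system for 10 min at 37°C. 6β-Hydroxytestosterone or 1'-hydroxymidazolam was measured by LC/MS/MS. Ln % residual activity was regressed against time to give kobs.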

Cytochrome P450 3A4 = Cytochrome P450 3A4 (Homo sapiens, UniProt P08684); test: Inhibition of human recombinant CYP3A4 assessed as metabolite-inhibitor complex formation at 50 uM preincubated for 3 to 5 mins with NADPH A followed by NADPH B addition measured every 1 min for 10 mins by UV absorbance spectra analysis; details: recombinant enzyme
How it was run: (§4)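 For difference spectra, 50 µM compound with 100 pmol/ml recombinant enzyme and NADPH A in 100 mM potassium phosphate (pH 7.4) was pre-warmed at 37°C for 3–5 min. NADPH B was added to start the reaction. The mixture was scanned from 430 to 495 nm every 1 min for 10 min at 37°C against a reference cuvette, normalized to 0 min. The negative control replaced NADPH B with buffer.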

CYP3A4 = CYP3A4 (Homo sapiens, UniProt P08684); test: Ratio of Kinact to Ki for recombinant human CYP3A4 using testosterone as substrate; details: recombinant human CYP3A4, probe testosterone
Cytochrome P450 3A5 [7] = target: T1, Cytochrome P450 3A5; test: Irreversible inhibition of human recombinant CYP3A5 using testosterone as substrate assessed as residual enzyme activity at 50 uM preincubated up to 30 mins with NADPH followed by substrate addition measured after dialysis
How it was run: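 200 pmol/ml rCYP3A5 with 50 µM lapatinib and NADPH in 100 mM phosphate (pH 7.4) was incubated for 30 min at 37°C (n=3). Mixtures were dialysed (12000–14000 Da cut-off) against buffer at 4°C with one buffer change at 2 h, then for 4 h more. Aliquots before and after dialysis were assayed with 200 µM testosterone for 10 min at 37°C. 6β-Hydroxytestosterone was measured by LC/MS/MS.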

Cytochrome P450 3A5 [8] = target: T1, Cytochrome P450 3A5; test: Inhibition of human recombinant CYP3A5 using testosterone as substrate assessed as testosterone 6-beta-hydroxylation at 2.5 to 50 uM preincubated up to 30 mins with NADPH followed by substrate addition by LC/MS/MS analysis; details: recombinant enzyme, TDE = time-dependent effect
How it was run: (§5)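 Primary: rCYP3A5 20 pmol/ml, inhibitor 2.5–50 μM, 100 mM phosphate pH 7.4, 37°C, NADPH-initiated; aliquots at 0–30 min diluted 10-fold into secondary mix with 200 μM testosterone plus NADPH regenerating system, 10 min at 37°C. 6β-hydroxytestosterone by LC/MS/MS, triplicate. ln % residual activity vs time gave kobs; KI, kinact from Kitz-Wilson plot.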

Cytochrome P450 3A5 [9] = target: T1, Cytochrome P450 3A5; test: (§6) Inhibition of human recombinant CYP3A5 using testosterone as substrate assessed as testosterone 6-beta-hydroxylation preincubated up to 30 mins with NADPH followed by substrate addition measured after 10 mins by LC/MS/MS analysis; how it was run: as §5
CYP3A5 [10] = target: T2, CYP3A5 (Homo sapiens, UniProt P20815); test: as §6; details: human, recombinant human CYP3A5, probe testosterone; how it was run: as §5
CYP3A5 [11] = target: T2, CYP3A5; test: Ratio of Kinact to Ki for recombinant human CYP3A5 using testosterone as substrate; details: recombinant human CYP3A5, probe testosterone; how it was run: as §5
CYP3A5 [12] = target: T2, CYP3A5; test: Inhibition of human recombinant CYP3A5 assessed as reduction of enzyme-CO complex formation at 50 uM preincubated for 3 to 5 mins with NADPH B followed by NADPH A addition measured after 30 mins by CO difference spectroscopy relative to control
How it was run: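 rCYP3A5 640 pmol/ml with 50 μM inhibitor in 100 mM potassium phosphate pH 7.4, prewarmed 3–5 min at 37°C, NADPH-initiated, incubated 30 min at 37°C (n=3). Quenched in buffer with EDTA, glycerol, NP-40, safranin O; split sample/reference, CO bubbled (~100 bubbles). P450 content = (ΔA450−ΔA490)/0.091; controls without NADPH.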

Cytochrome P450 3A5 [13] = target: T1, Cytochrome P450 3A5; test: Inhibition of human recombinant CYP3A5 assessed as metabolite-inhibitor complex formation at 50 uM preincubated for 3 to 5 mins with NADPH A followed by NADPH B addition measured every 1 min for 10 mins by UV absorbance spectra analysis; details: recombinant enzyme; how it was run: as §4
Cytochrome P450 3A5 [14] = target: T1, Cytochrome P450 3A5; test: Inhibition of human recombinant CYP3A5 using testosterone as substrate assessed as testosterone 6beta-hydroxylation at 50 uM preincubated up to 30 mins with NADPH followed by substrate addition measured after 10 mins by LC/MS/MS analysis; details: recombinant enzyme; how it was run: as §3
Cytochrome P450 3A5 [15] = target: T1, Cytochrome P450 3A5; test: Inhibition of human recombinant CYP3A5 using midazolam as substrate assessed as midazolam 1'-hydroxylation at 2.5 to 50 uM preincubated up to 30 mins with NADPH followed by substrate addition measured after 10 mins by LC/MS/MS analysis; details: recombinant enzyme; how it was run: as §3
Cytochrome P450 3A5 [16] = target: T1, Cytochrome P450 3A5; test: Inhibition of human recombinant CYP3A5 using testosterone as substrate assessed as testosterone 6-beta-hydroxylation at 5 to 50 uM preincubated up to 30 mins with NADPH followed by substrate addition measured after 10 mins by LC/MS/MS analysis; details: recombinant enzyme; how it was run: as §3

T1 sequence (P20815 whole entry): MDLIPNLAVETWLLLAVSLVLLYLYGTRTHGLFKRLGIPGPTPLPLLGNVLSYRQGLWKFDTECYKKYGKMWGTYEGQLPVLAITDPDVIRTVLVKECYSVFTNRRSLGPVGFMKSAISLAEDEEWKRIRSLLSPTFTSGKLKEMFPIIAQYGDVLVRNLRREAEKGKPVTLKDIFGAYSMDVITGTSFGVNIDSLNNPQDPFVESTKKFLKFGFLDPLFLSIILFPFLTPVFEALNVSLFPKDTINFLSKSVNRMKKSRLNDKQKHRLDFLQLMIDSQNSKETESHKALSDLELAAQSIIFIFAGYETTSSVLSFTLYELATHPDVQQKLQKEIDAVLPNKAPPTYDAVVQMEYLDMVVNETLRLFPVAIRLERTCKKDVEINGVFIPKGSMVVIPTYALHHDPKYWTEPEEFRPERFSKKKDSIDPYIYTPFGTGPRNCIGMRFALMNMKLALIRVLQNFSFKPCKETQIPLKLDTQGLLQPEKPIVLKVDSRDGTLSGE
T2 sequence (P20815 whole entry): as above
CYP3A4, sequence (P08684 whole entry): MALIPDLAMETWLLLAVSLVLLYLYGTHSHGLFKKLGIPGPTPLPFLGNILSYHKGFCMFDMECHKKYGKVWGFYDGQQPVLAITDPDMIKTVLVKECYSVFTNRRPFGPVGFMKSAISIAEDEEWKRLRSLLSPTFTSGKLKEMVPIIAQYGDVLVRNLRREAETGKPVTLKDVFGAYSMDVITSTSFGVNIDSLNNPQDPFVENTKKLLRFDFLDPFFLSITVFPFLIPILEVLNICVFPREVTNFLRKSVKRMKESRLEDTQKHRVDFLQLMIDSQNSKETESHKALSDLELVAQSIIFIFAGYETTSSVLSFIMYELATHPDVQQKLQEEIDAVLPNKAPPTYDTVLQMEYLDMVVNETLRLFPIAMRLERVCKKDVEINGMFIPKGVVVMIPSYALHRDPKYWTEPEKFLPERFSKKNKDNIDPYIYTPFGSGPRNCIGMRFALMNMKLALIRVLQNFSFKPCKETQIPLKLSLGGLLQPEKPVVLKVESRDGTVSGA
Cytochrome P450 3A4, sequence (P08684 whole entry): as above

Compound: CS(=O)(=O)CCNCc1ccc(-c2ccc3ncnc(/N=C4\C=CC(=O)C(Cl)=C4)c3c2)o1
- Drug metabolism (Cytochrome P450 3A5 [1]): metabolite_detected
- Drug metabolism (Cytochrome P450 3A5 [2]): metabolite_detected

Compound: CS(=O)(=O)CCNCc1ccc(-c2ccc3ncnc(Nc4ccc(OCc5cccc(F)c5)c(Cl)c4)c3c2)o1 [LAPATINIB]
- inhibition (INH) (Cytochrome P450 3A5 [3]): Active
- inhibition (INH) (Cytochrome P450 3A5 [4]): Not Active
- Retention_time (Cytochrome P450 3A5 [5]): 1.71 min
- inhibition (INH) (Cytochrome P450 3A5 [6]): Not Active
- inhibition (INH) (Cytochrome P450 3A4): Active
- kinact/KI (CYP3A4): 197 M⁻¹ s⁻¹
- inhibition (INH) (Cytochrome P450 3A5 [7]): Active
- inhibition (INH) (Cytochrome P450 3A5 [8]): tde
- Ki (Cytochrome P450 3A5 [9]): 37.6 µM
- inhibition (INH) (Cytochrome P450 3A5 [9]; human, recombinant enzyme, 10 min): Dose-dependent effect
- kinact at 10 min (CYP3A5 [10]): 0.000377 s⁻¹
- kinact/KI (CYP3A5 [11]): 10 M⁻¹ s⁻¹
- inhibition at 0.5 h, 50 µM (CYP3A5 [12]): 22%
- inhibition (INH) (Cytochrome P450 3A5 [13]): Not Active
- inhibition (INH) (Cytochrome P450 3A5 [14]): Active
- inhibition (INH) (Cytochrome P450 3A5 [15]): Not Active

Compound: CS(=O)(=O)CCNCc1ccc(-c2ccc3ncnc(Nc4ccc(O)c(Cl)c4)c3c2)o1
- inhibition (INH) (Cytochrome P450 3A5 [16]): Not Active
